In ChEMBL document CHEMBL1221254, “Succinic acid amides as P2-P3 replacements for inhibitors of interleukin-1beta converting enzyme (ICE or caspase 1)” (Bioorg Med Chem Lett, 2010):

Experiments:
Mus musculus = experiment: Reduction of IL1-beta level in human PBMC cells xenografted SCID mouse at 3 mg/kg, iv after 2 hrs; type: functional; design: scale not given: the % may be the effect or the level left
In short: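 huSCID model: SCID mice were injected with human PBMC 15 min before the start. At time zero they received LPS at 5 mg/kg iv. Compound was given at 3 mg/kg iv, and mice were bled at 2 h.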

PBMC = experiment: Inhibition of LPS-induced IL1-beta production in human PBMC by ELISA; type: functional, cell-based
In short: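 Human PBMC were suspended in RPMI 1640 with glutamine, penicillin, streptomycin and 2% human AB serum, at 10^6 cells per well. Cells were stimulated overnight with 10 ng/mL LPS, with or without inhibitor. Mature IL-1β in the harvested medium was measured by ELISA.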

Caspase-1 [1] = molecular target: T1, Caspase-1 (Homo sapiens, UniProt P29466); experiment: Inhibition of human ICE
T1 sequence (P29466 whole entry): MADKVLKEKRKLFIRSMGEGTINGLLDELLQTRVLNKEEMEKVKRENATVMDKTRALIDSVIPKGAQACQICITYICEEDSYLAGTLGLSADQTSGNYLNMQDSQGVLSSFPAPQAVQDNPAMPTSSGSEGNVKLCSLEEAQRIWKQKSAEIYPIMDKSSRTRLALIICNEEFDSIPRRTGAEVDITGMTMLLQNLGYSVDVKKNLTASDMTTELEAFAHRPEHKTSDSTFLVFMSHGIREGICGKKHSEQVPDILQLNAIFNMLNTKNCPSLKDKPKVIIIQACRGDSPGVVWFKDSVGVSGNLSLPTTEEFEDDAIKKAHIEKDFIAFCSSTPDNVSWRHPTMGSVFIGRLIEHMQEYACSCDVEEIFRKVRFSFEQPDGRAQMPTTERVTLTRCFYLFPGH

Caspase-1 [2] = molecular target: T2, Caspase-1 (Mus musculus, UniProt P29452); experiment: Inhibition of mouse ICE
T2 sequence (P29452 whole entry): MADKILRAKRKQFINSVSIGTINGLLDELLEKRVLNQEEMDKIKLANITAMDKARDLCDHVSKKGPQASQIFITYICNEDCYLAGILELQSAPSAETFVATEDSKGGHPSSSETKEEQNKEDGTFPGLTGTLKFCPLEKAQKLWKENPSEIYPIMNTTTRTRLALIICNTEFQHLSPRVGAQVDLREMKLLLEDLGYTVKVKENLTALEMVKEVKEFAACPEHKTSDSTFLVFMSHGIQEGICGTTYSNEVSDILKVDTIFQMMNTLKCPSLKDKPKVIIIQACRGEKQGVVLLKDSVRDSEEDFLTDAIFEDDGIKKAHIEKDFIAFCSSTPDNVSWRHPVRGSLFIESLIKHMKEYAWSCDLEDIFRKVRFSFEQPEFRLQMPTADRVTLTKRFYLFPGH

[3] = Selectivity ratio of human ICE to caspase 3
[4] = Selectivity ratio of human ICE to caspase 6
[5] = Selectivity ratio of human ICE to caspase 4
[6] = Selectivity ratio of human ICE to caspase 8
[7] = Half life in Wistar rat at 25 mg/kg, po; type: ADME, organism-based; design: dose 25 mg/kg, route oral; conditions: in vivo
In short: (§1)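 Wistar rats received 25 mg/kg orally in a vehicle of 10% DMSO, 11.25% Trappsol and D5W. Compound was measured in blood by LC/MS.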

[8] = Oral bioavailability in Wistar rat at 25 mg/kg; type: ADME, organism-based; conditions: in vivo; in short: as §1
Homo sapiens = organism: Homo sapiens; experiment: Half life in human plasma

| Structure (SMILES) | Activity (Mus musculus) | IC50 (PBMC) | IC50 (Caspase-1 [1]) | Ki (Caspase-1 [1]) | Ki (Caspase-1 [2]) | Selectivity ratio [3] | Selectivity ratio [4] | Selectivity ratio [5] | Selectivity ratio [6] | half-life [7] | bioavailability [8] | half-life (Homo sapiens) |
| --- | --- | --- | --- | --- | --- | --- | --- | --- | --- | --- | --- | --- |
| CC(C)[C@H](CC(=O)NCCc1cccc2ncccc12)C(=O)N[C@H](C=O)CC(=O)O | 52% | 650 nM | 5.81 nM | 1.81 nM | 14.4 nM |  |  |  |  |  |  |  |
| CCOC1OC(=O)C[C@@H]1NC(=O)[C@@H](CC(=O)NCCn1c(C)nc2ccccc21)C(C)C (some centres not stated) |  |  |  |  |  | > 200 | > 200 | > 200 | > 200 | 1.6 h |  |  |
| O=C[C@H](CC(=O)O)NC(=O)[C@@H]1CCCN2C(=O)CC[C@H](NC(=O)c3nccc4ccccc34)C(=O)N12 [VRT-18858] | 62% | 380 nM | 3.4 nM | 0.6 nM | 7 nM |  |  |  |  |  |  |  |
| CCOC1OC(=O)C[C@@H]1NC(=O)[C@@H](CC(=O)NCCc1c(C)[nH]c2ccccc12)C(C)C (some centres not stated) |  |  |  |  |  | > 200 | > 200 | > 200 | > 200 | 1.27 h |  |  |
| CCO[C@@H]1OC(=O)CC1NC(=O)[C@@H]1CCCN2C(=O)CC[C@H](NC(=O)c3nccc4ccccc34)C(=O)N12 (some centres not stated) |  |  |  |  |  | > 200 | > 200 | > 200 | > 200 | 0.87 h |  |  |
| Cc1nc2ccccc2n1CCNC(=O)C[C@H](C(=O)N[C@H](C=O)CC(=O)O)C(C)C | 68% | 2900 nM | 23.8 nM |  | 18.7 nM |  |  |  |  |  |  |  |
| CCOC1OC(=O)C[C@@H]1NC(=O)[C@@H](CC(=O)NCCc1cccc2ncccc12)C(C)C (some centres not stated) |  |  |  |  |  | > 200 | > 200 | > 200 | > 200 | 0.87 h |  |  |
| CC(C)[C@H](CC(=O)NCCc1cccc2ncccc12)C(=O)N[C@H]1CC(=O)O[C@@H]1OC1CCCC1 |  |  |  |  |  | > 200 | > 200 | > 200 | > 200 |  | 5% | 5.1 h |
| CC(=O)N[C@@H](Cc1ccc(O)cc1)C(=O)N[C@H](C(=O)N[C@@H](C)C(=O)N[C@H](C=O)CC(=O)O)C(C)C | 69% | 1200 nM | 17 nM | 0.7 nM | 9 nM | > 200 | > 200 | > 200 | > 200 |  |  |  |
| CCCO[C@@H]1OC(=O)C[C@@H]1NC(=O)[C@@H](CC(=O)NCCc1cccc2ncccc12)C(C)C |  |  |  |  |  | > 200 | > 200 | > 200 | > 200 |  | 9% | 2 h |
| CCO[C@@H]1OC(=O)C[C@@H]1NC(=O)[C@@H](CC(=O)NCCc1cccc2ncccc12)C(C)C |  |  |  |  |  | > 200 | > 200 | > 200 | > 200 |  | 25% | 0.87 h |
| Cc1[nH]c2ccccc2c1CCNC(=O)C[C@H](C(=O)N[C@H](C=O)CC(=O)O)C(C)C | 54% | 1500 nM | 18 nM | 1.29 nM | 13.4 nM |  |  |  |  |  |  |  |
| CCCO[C@H]1OC(=O)C[C@@H]1NC(=O)[C@@H](CC(=O)NCCc1cccc2ncccc12)C(C)C |  |  |  |  |  | > 200 | > 200 | > 200 | > 200 |  | 35% | 10 h |
